Experimental data taken from publication PMC6863163 (Journal of neuro-oncology, 2019).
“And” between values parts separate entries of the source, which are not always exact repeats. Equal values may be shown once. Read-outs that look alike come from different tables or passages of the source. One block for each compound: values may come before it.

Tests used:
[1] = system: recurrent Rb-positive GBM; details: 22 patients, 125 mg/day, 21-days-on, 7-days-off; cited from earlier work
[2] = system: GBM cell proliferation; details: 7 days before surgery, 4 matched samples; ref Taylor et al. 34; cited from earlier work
[3] = system: recurrent GBM; details: three of 17 patients with recurrent GBM; 150 mg or 200 mg twice daily; cited from earlier work
[4] = system: RbS807/811; assay: Immunohistochemistry for phospho-Rb in paired tumor specimens; format: in vivo, human
[5] = system: cell proliferation; details: 900 mg/day for 5 days before surgery, 12 patients; ref Tien et al. 37; cited from earlier work
[6] = cited from earlier work
[7] = system: Rb phosphorylation; details: cultured cells, in vitro; cited from earlier work
[8] = format: in vivo, human
Procedure, shortened: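 Patients took oral ribociclib, 600 mg/day, for 8–21 days, with the last dose 4–8 h before surgery. Baseline blood was drawn before treatment and again within 1 h before surgery, then split into plasma and buffy coat. CSF was collected during surgery when feasible. Tumor core and infiltrating regions were located by stealth MRI and frozen. Total drug was measured by validated LC–MS/MS. Unbound drug equals fraction unbound × total.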

[9] = Safety monitoring, adverse events graded by NCI CTCAE version 4.0; format: in vivo, human; details: for Cough / Creatinine increased / Edema, limbs / Gait disturbance / Generalized muscle weakness / Hyperglycemia / Musculoskeletal and connective tissue disorder—other: muscle pain / Nausea / Peripheral sensory neuropathy / Psychosis / Insomnia: count, prior to surgery and during treatment phase
Procedure, shortened: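 Participants with recurrent GBM took oral ribociclib, 600 mg once daily, for 8–21 days before resection. Rb-positive cases then continued on 21 days on and 7 days off per 28-day cycle. Throughout treatment, staff monitored complete blood counts, blood chemistry, 12-lead ECG, vital signs, Karnofsky status and physical exam. Adverse events were graded by NCI CTCAE v4.0 and assessed for expectedness and drug attribution.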

[10] = system: recurrent GBM; assay: Disease progression; format: in vivo, human; details: for PFS from start of Ribociclib: 600 mg/day, 21-days-on, 7-days-off after surgery; for OS from second surgery: other regimens off-study after progression
Procedure, shortened: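 Patients with Rb-positive recurrent tumors continued oral ribociclib, 600 mg/day, 21 days on and 7 days off per 28-day cycle, until progression or unacceptable toxicity. Follow-up MRI, including perfusion and diffusion-weighted images, was done after every two cycles. Progression was judged by the Response Assessment in Neuro-Oncology (RANO) criteria.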

[11] = format: in vitro ADME, human
Procedure, shortened: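 Plasma and tumor homogenate came from patients dosed at ribociclib 600 mg/day for 8–21 days. Samples were collected 4–8 h after the last pre-surgical dose. Fraction unbound was determined by equilibrium dialysis across a 5-kDa cutoff regenerated cellulose membrane.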

[12] = system: Rb phosphorylation; details: 900 mg/day for 5 days before surgery, 12 patients; ref Tien et al. 37; cited from earlier work
[13] = system: cell growth; details: suppression of cell growth in vitro; no reference given; cited from earlier work
[14] = enhancing tumor, subject RIBO-001, mean of specimens
[15] = enhancing tumor, subject RIBO-003, mean of specimens
[16] = mean across all specimens, 600 mg QD 8–21 days
[17] = mean ± SD, all tumor specimens of three subjects
[18] = mean ± SD, assuming tumor tissue density of 1.04 g/mL
[19] = non-enhancing tumor, subject RIBO-001, mean of specimens
[20] = tumor core, subject RIBO-002, mean of specimens
[21] = tumor core, subject RIBO-003, mean of specimens

Compound: CC(=O)c1c(C)c2cnc(Nc3ccc(N4CCNCC4)cn3)nc2n(C2CCCC2)c1=O [palbociclib]
Median PFS [1]: 5.1 weeks | OS [1]: 15.4 weeks | Change in GBM cell proliferation by Ki-67 IHC [2]: did not produce significant changes | Tumor drug concentrations vs pharmacologically active level [2]: exceeded those felt to be pharmacologically active

Compound: CCN1CCN(Cc2ccc(Nc3ncc(F)c(-c4cc(F)c5nc(C)n(C(C)C)c5c4)n3)nc2)CC1 [abemaciclib]
Best response: duration of stable disease [3]: ≥ 24 weeks

Mean unbound ribociclib concentration in CSF ([8]; 600 mg QD 8–21 days, one CSF sample): 0.632 µM and 0.63 µM | Ribociclib CSF concentration relative to the IC50 for inhibition of CDK4/6 ([8]; CSF): > fivefold | Total ribociclib (CSF ribociclib concentration) ([8]; CSF collected during surgery, subject RIBO-003, 600 mg QD, 14 days): 0.63 µM | Total drug tumor (mean concentration) [8, 14]: 17.97 nmol/g | Unbound drug tumor (mean concentration) [8, 14]: 0.79 nmol/g | Total drug tumor (mean concentration) ([8]; enhancing tumor, subject RIBO-002, mean of specimens): 24.73 nmol/g | Total drug tumor (mean concentration) [8, 15]: 29.99 nmol/g | Unbound drug tumor (mean concentration) [8, 15]: 1.29 nmol/g | Kp ([8]; human, CSF / unbound plasma, oral, 600 mg/day, CSF/unbound plasma concentration ratio, one patient, 0.63/0.49): 1.29 | Mean unbound ribociclib concentration in MRI-enhancing tumor [8, 16]: 1.242 nmol/g | Mean unbound ribociclib concentration in MRI-non-enhancing tumor [8, 16]: 0.484 nmol/g and 0.48 nmol/g | Mean unbound ribociclib concentration in tumor core [8, 16]: 1.526 nmol/g | Mean concentration of unbound ribociclib in MRI-enhancing tumor or core ([8]; mean across all subjects, reported herein, 600 mg/day): 1.33 nmol/g | Mean unbound ribociclib concentration in plasma ([8]; mean across participants, 600 mg QD 8–21 days): 0.337 µM | Tumor tissue concentration of total ribociclib [8, 17]: 23.42 ± 10.79 nmol/g | Tumor tissue concentration of unbound ribociclib [8, 17]: 1.24 ± 0.64 nmol/g | Tumor tissue concentration of total ribociclib [8, 18]: 24.36 ± 11.22 µM | Unbound ribociclib intra-tumor drug concentration [8, 18]: 1.29 ± 0.67 µM | Unbound concentration in non-enhancing tumor relative to the IC50 for inhibition of CDK4/6 ([8]; non-enhancing tumor): > fivefold | Total drug tumor (mean concentration) [8, 19]: 8.86 nmol/g | Unbound drug tumor (mean concentration) [8, 19]: 0.48 nmol/g | Total ribociclib ([8]; plasma, day of surgery, subject RIBO-001, 600 mg QD, 8 days before surgery): 3.65 µM | Total ribociclib ([8]; plasma, day of surgery, subject RIBO-002, 600 mg QD, 12 days before surgery): 1.26 µM | Total ribociclib ([8]; plasma, day of surgery, subject RIBO-003, 600 mg QD, 14 days before surgery): 5.44 µM | Total ribociclib ([8]; tumor core specimen, subject RIBO-001, 600 mg QD, 8 days, 4–8 h after last dose): 16.30 nmol/g | Total drug tumor (mean concentration) ([8]; tumor core, subject RIBO-001): 16.30 nmol/g | Unbound drug tumor (mean concentration) ([8]; tumor core, subject RIBO-001): 0.82 nmol/g | Total drug tumor (mean concentration) [8, 20]: 33.03 nmol/g | Unbound drug tumor (mean concentration) [8, 20]: 2.11 nmol/g | Total drug tumor (mean concentration) [8, 21]: 21.65 nmol/g | Unbound drug tumor (mean concentration) [8, 21]: 1.30 nmol/g | Fraction unbound ([11]; enhancing tumor specimens, subject RIBO-001): 3.9% | Fraction unbound ([11]; enhancing tumor specimens, subject RIBO-002): 6.4% and 5.8% and 5.4% | Fraction unbound ([11]; enhancing tumor specimens, subject RIBO-003): 4.1% and 4.3% | Fraction unbound ([11]; human, plasma, Fraction unbound, subject RIBO-001): 0.102 | Fraction unbound ([11]; human, plasma, Fraction unbound, subject RIBO-002): 0.119 | Fraction unbound ([11]; human, plasma, Fraction unbound, subject RIBO-003): 0.09 | Fraction unbound ([11]; non-enhancing tumor specimens, subject RIBO-001): 4.2% | Fraction unbound ([11]; tumor core specimens, subject RIBO-003): 6.3%
Compound: CN(C)C(=O)c1cc2cnc(Nc3ccc(N4CCNCC4)cn3)nc2n1C1CCCC1 [ribociclib]
Inhibition of tumor tissue CDK4/6 activity (phospho-Rb IHC) or cell proliferation (Ki-67 IHC) ([4]; 600 mg/day monotherapy, archived vs post-ribociclib tumor tissue): did not consistently inhibit | Proportion of phospho-Rb-positive tumor cells and phospho-Rb histoscores, ribociclib-treated vs. baseline tumors ([4]; 8–21 days of ribociclib 600 mg/day, three subjects, Fig. S1A): Two of the three subjects showed a decrease | Change in cell proliferation, archived vs post-ribociclib tumor [5]: significant decrease | Mean unbound ribociclib fraction in plasma ([6]; CV = 17.6%): 12.7% | Mean unbound ribociclib fraction in tumor tissues ([6]; CV = 23%): 4.6% | Ribociclib (total drug) sufficient to suppress Rb phosphorylation [7]: 200 nM | Grade of all observed adverse events ([9]; CTCAE v4.0, three participants, 600 mg/day): ≤ 2 grade | Cough ([9]; Grade 1): 1 | Creatinine increased ([9]; Grade 1): 0 | Edema, limbs ([9]; Grade 1): 1 | Gait disturbance ([9]; Grade 1): 0 | Generalized muscle weakness ([9]; Grade 1): 0 | Hyperglycemia ([9]; Grade 1): 0 | Musculoskeletal and connective tissue disorder—other: muscle pain ([9]; Grade 1): 1 | Nausea ([9]; Grade 1): 1 | Peripheral sensory neuropathy ([9]; Grade 1): 1 | Psychosis ([9]; Grade 1): 1 | Creatinine increased ([9]; Grade 2): 1 | Edema, limbs ([9]; Grade 2): 0 | Gait disturbance ([9]; Grade 2): 1 | Generalized muscle weakness ([9]; Grade 2): 1 | Hyperglycemia ([9]; Grade 2): 1 | Insomnia ([9]; Grade 2): 1 | Musculoskeletal and connective tissue disorder—other: muscle pain ([9]; Grade 2): 0 | Nausea ([9]; Grade 2): 0 | Peripheral sensory neuropathy ([9]; Grade 2): 0 | Cough ([9]; Total): 1 | Creatinine increased ([9]; Total): 1 | Edema, limbs ([9]; Total): 1 | Gait disturbance ([9]; Total): 1 | Generalized muscle weakness ([9]; Total): 1 | Hyperglycemia ([9]; Total): 1 | Insomnia ([9]; Total): 1 | Musculoskeletal and connective tissue disorder—other: muscle pain ([9]; Total): 1 | Nausea ([9]; Total): 1 | Peripheral sensory neuropathy ([9]; Total): 1 | Psychosis ([9]; Total): 1 | Serious adverse events ([9]; three participants, 600 mg/day): No participants experienced serious adverse events | Withdrawal from the study due to adverse events ([9]; three participants, 600 mg/day): No participants withdrew | Disease progression ([10]; all three participants, ribociclib monotherapy): all experienced early disease progression | PFS from start of Ribociclib ([10]; participant 001): 2 months | OS from second surgery ([10]; participant 001): 10 months | PFS from start of Ribociclib ([10]; participant 002): 5 months | OS from second surgery ([10]; participant 002): 19 months | PFS from start of Ribociclib ([10]; participant 003): 2 months | OS from second surgery ([10]; participant 003): 12 months | Change in Rb phosphorylation, archived vs post-ribociclib tumor [12]: significant decrease | GI50 [13]: 0.276 µM
